Test results: ChEMBL document CHEMBL1147671, “Application of the Goldilocks effect to the design of potent and selective inhibitors of phenylethanolamine N-methyltransferase: balancing pKa and steric effects in the optimization of 3-methyl-1,2,3,4-tetrahydroisoquinoline inhibitors by beta-fluorination” (J Med Chem, 2006)

What was measured:
[1] = molecular target: T1, Adrenergic receptor alpha-2 (Rattus norvegicus, UniProt P22086+P19328+P22909); assay: Displacement of [3H]clonidine from alpha-2 adrenergic receptor in Sprague-Dawley rat cortex
T1 sequence (P22086 whole entry): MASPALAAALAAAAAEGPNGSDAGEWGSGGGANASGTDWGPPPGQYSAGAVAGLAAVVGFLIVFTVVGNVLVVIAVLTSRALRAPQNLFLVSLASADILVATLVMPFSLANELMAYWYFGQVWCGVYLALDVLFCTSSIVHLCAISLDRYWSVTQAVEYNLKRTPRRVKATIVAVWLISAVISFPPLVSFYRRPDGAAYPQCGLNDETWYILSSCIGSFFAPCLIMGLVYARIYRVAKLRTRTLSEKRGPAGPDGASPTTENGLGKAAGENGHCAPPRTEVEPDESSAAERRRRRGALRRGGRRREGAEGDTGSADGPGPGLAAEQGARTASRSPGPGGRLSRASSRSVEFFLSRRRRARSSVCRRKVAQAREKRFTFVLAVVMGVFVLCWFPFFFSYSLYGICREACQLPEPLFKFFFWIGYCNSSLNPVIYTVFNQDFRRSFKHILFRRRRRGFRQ
T1 sequence (P19328 whole entry): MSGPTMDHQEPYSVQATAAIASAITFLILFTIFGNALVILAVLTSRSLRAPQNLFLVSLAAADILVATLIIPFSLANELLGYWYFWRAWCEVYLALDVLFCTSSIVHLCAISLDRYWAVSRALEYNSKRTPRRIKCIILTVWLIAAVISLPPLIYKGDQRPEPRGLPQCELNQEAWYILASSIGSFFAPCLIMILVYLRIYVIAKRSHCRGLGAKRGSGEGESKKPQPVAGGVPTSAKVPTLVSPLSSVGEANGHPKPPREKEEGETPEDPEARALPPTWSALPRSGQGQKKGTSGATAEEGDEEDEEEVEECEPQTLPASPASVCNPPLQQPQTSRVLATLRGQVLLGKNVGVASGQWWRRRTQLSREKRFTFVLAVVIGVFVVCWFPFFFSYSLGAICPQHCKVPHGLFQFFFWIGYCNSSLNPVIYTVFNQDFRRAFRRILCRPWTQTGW
T1 sequence (P22909 whole entry): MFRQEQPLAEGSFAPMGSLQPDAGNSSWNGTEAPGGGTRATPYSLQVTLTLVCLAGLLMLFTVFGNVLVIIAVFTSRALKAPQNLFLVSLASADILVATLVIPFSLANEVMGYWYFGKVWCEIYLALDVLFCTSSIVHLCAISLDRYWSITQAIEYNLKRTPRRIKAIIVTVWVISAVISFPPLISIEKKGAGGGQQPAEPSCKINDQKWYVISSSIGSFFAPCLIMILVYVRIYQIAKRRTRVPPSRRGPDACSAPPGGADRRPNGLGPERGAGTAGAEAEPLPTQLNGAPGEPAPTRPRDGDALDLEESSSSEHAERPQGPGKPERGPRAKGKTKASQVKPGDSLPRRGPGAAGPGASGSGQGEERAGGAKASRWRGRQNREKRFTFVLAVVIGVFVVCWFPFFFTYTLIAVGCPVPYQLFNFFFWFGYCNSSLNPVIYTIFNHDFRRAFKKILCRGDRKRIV
How it was run: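 Male rat cortex homogenised in ice-cold 50 mM Tris/HCl (pH 7.7 at 25 °C), washed by three 50,000 × g spins. Membranes incubated with [3H]clonidine (final 2.0 nM) and 5 test concentrations over a 16-fold range, 25 °C for 30 min. Bound ligand collected by vacuum filtration onto GF/B filters and counted by scintillation. Nonspecific binding defined with 2 μM phentolamine. Run in quadruplicate; IC50 by log-probit, Ki by Cheng-Prusoff.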

[2] = Dissociation constant, pKa of the compound; format: physicochemical
[3] = molecular target: T2, Phenylethanolamine N-methyltransferase (Homo sapiens, UniProt P11086); assay: Binding affinity to human PNMT
T2 sequence (P11086 whole entry): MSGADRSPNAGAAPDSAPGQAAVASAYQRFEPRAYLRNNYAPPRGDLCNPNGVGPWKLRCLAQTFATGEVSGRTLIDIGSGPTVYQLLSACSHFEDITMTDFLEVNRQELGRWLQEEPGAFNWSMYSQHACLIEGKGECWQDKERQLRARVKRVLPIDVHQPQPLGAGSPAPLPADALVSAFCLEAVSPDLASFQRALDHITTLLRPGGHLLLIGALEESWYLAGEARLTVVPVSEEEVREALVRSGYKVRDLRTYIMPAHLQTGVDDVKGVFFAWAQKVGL

Row | Ki [1] [mM] | pKa [2] | Ki [3] [mM] | Compound
1 | > 1 |  |  | COCCCNS(=O)(=O)c1ccc2c(c1)CNC(C(F)F)C2 (racemic)
2 | > 1 |  |  | O=S(=O)(NCC(F)(F)F)c1ccc2c(c1)CNC(C(F)(F)F)C2 (racemic)
3 | > 1 |  |  | FC(F)C1Cc2ccc(I)cc2CN1 (racemic)
4 | > 1 |  |  | COCCCNS(=O)(=O)c1ccc2c(c1)CNC(C(F)(F)F)C2 (racemic)
5 | > 1 |  |  | NS(=O)(=O)c1ccc2c(c1)CNC(C(F)F)C2 (stereo not drawn)
6 | 0.19 |  |  | FC(F)C1Cc2ccc(C(F)(F)F)cc2CN1 (racemic)
7 | > 1 |  |  | CCCNS(=O)(=O)c1ccc2c(c1)CNC(C(F)F)C2 (racemic)
8 | 0.15 | 6.42 |  | FC(F)C1Cc2ccccc2CN1 (racemic)
9 | > 1 |  |  | O=S(=O)(Nc1ccc(Cl)cc1)c1ccc2c(c1)CNC(C(F)F)C2 (racemic)
10 | > 1 |  |  | CCCCNS(=O)(=O)c1ccc2c(c1)CNC(C(F)F)C2 (racemic)
11 | > 1 | 5.83 |  | O=[N+]([O-])c1ccc2c(c1)CNC(C(F)F)C2 (racemic)
12 | > 1 |  | 0.11 | O=[N+]([O-])c1ccc(NS(=O)(=O)c2ccc3c(c2)CNC(C(F)(F)F)C3)cc1 (racemic)
13 | > 1 |  |  | O=[N+]([O-])c1ccc(NS(=O)(=O)c2ccc3c(c2)CNC(C(F)F)C3)cc1 (racemic)
14 | 0.23 | 6.12 |  | FC(F)C1Cc2ccc(Br)cc2CN1 (racemic)
15 | 2.5 |  |  | CS(=O)(=O)c1ccc2c(c1)CNC(C(F)F)C2 (racemic)
16 | > 1 |  |  | N#Cc1ccc2c(c1)CNC(C(F)F)C2 (racemic)
17 | > 1 |  |  | O=S(=O)(Nc1ccc(Cl)cc1)c1ccc2c(c1)CNC(C(F)(F)F)C2 (racemic)
18 | > 1 |  |  | CCNS(=O)(=O)c1ccc2c(c1)CNC(C(F)F)C2 (racemic)
19 | > 1 |  |  | O=S(=O)(NCC(F)(F)F)c1ccc2c(c1)CNC(C(F)F)C2 (racemic)
